Bioassay records: PubChem BioAssay, several laboratories
NOD2 RIPK2 PPI – inhibitors of human NOD2-RIPK2 interaction; O43353; CHO BLA complementation NOD2-RIPK2, CCF4 ratio; inhibition, % at 4.98 µM; 360,000 compounds, 0.38% hits; AID 624267; in the data active = inhibition above about 21%;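 also: 0% = vehicle only and 100% = reference blocker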
CHOP UPR activ – apoptotic UPR (CHOP) activation; activation, % at 10 µM; 330,000 compounds, 0.34% hits; CHO-CHOP luciferase reporter, luminescence; percent of tunicamycin response over DMSO baseline;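 active = at 10 µM dose, activation of 40% or more, normalized to positive control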;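 also: 100% = tunicamycin at 10 µg/mL and 0% = DMSO alone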
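Evaluation: % reporter activation, DMSO baseline versus tunicamycin full activation; System: CHO-CHOP luciferase reporter cell line; Input: 500 cells/well; Incubation: 6 h compound treatment, 37 °C; Measured by: Steady-Glo luciferase luminescence; Dosing: one dose, 10 µM in 0.5% DMSO; Buffer or medium: F12 medium, 10% FBS; Benchmarks: positive tunicamycin 10 µg/mL, negative DMSO alone.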
XBP1 UPR activ – activators of adaptive arm of unfolded protein response (XBP1); CHO-XBP1 luciferase reporter, IRE1-XBP1 UPR activation, luminescence; percent of tunicamycin response, DMSO as zero; activation, % at 20 µM; 330,000 compounds, 0.33% hits; AID 463104;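 active = versus positive control, 20 µM dose yields 30% or more activation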;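 also: 100% = tunicamycin at 10 µg/mL and 0% = DMSO only wells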
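Material: CHO cell line with stable XBP1 luciferase reporter; buffer or medium: F12 medium containing 10% fetal bovine serum; compound: single point, 20 µM final compound, 1% DMSO; incubation: 6 h treatment, 37 °C; measured by: glow luminescence from Steady-Glo reagent; evaluation: activation, % of tunicamycin; control set: tunicamycin high, DMSO low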
CHOP inhibitor – blocks CHOP induction under ER stress; AID 2732; inhibition, % at 10 µM; 220,000 compounds, 3.8% hits; CHO-K1 CHOP-promoter luciferase, tunicamycin-induced, 15-18 h;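 active = compounds that reduced the stress-induced luciferase reporter signal by more than about 70% of percent inhibition, limit read from the data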;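 also: 0% = tunicamycin plus vehicle and 100% = wells without tunicamycin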
TLR4-MyD88 BLA – blocks binding of human TLR4 to MyD88; O00206+Q99836; HeLa CL3-4 TLR4/MyD88 BLA complementation, FRET ratio; inhibition, % at 8.4 µM; 200,000 compounds, 0.18% hits; in the data active = inhibition above about 25%;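 also: 0% = vehicle and 100% = reference inhibitor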
TLR9-MyD88 inh – blocks human TLR9 binding to MyD88. Q9NR96+Q99836. CHO BLA complementation TLR9-MyD88, CCF4 FRET ratio. inhibition, % at 4.98 µM. 340,000 compounds, 0.21% hits. AID 504734;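 active = inhibition above the mean over all tested compounds plus 3 SD, cut at about 21% in these data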;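 also: 0% = DMSO only wells and 100% = clavulanate BLA inhibitor control wells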
TLR4 MyD88 cnf – TLR4-MyD88 interaction inhibition confirmed; shares compounds with TLR4-MyD88 BLA; HeLa CL3-4 BLA complementation, CCF4 FRET ratio; inhibition, % at 8.4 µM; 350 compounds, 50% hits; AID 941;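 active = mean inhibition across three repeat runs above about 25% carried over from the earlier screen, limit read from the data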;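 also: plate controls were DMSO only for no effect and clavulanic acid blocking BLA at full dose for full effect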
BLA inh HeLa – inhibits beta-lactamase activity, counter-screen to TLR4-MyD88 binding inhibitors; shares compounds with TLR4-MyD88 BLA; HeLa BLA reporter, CCF4 FRET ratio; inhibition, % at 8.4 µM; 350 compounds, 63% hits; AID 1237;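 active = mean inhibition over three repeats above about 26% taken from the earlier screen, limit read from the data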;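 also: HeLa cells stably expressing beta-lactamase reporter as counterscreen for TLR4-MyD88 inhibitors; 0% = DMSO and 100% = clavulanic acid full inhibition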
Numbers without * were called inactive; · = no result shown. Shown is part of a subset that was picked to be rich in hits.

SMILES	NOD2 RIPK2 PPI	CHOP UPR activ	XBP1 UPR activ	CHOP inhibitor	TLR4-MyD88 BLA	TLR9-MyD88 inh	TLR4 MyD88 cnf	BLA inh HeLa
Cc1ccc(C)c(NCCCCC(=O)O)c1	-4	·	·	·	·	·	·	·
CCCC1Cc2nc(N3CCCCC3)c(C#N)cc2CO1 (configuration not stated)	-3	1	-2	62	26*	5	-11	6
CC(=O)C1=NN(c2ccccc2)C(c2cccs2)N1c1ccccc1 (configuration not stated)	·	2	-3	66	27*	·	5	14
O=C(CCCc1ccccc1)c1ccc2c(c1)OCCO2	2	-9	-9	89*	25*	-7	-2	1
CN(C)c1ccc(/C=N/N=C/c2ccccc2O)cc1	-6	-5	-4	81*	37*	20	58*	53*
O=C(CC[C@H]1O[C@@H](n2cnc3c(NC(=O)c4ccccc4)ncnc32)[C@H](O)[C@@H]1O)NCCCN1CCCC1=O	3	·	·	·	·	·	·	·
COc1ccccc1-c1sc2ccccc2c1-c1cnc(N2CCOCC2)nc1	2	·	·	·	·	·	·	·
O=C(Cc1ccccc1)Nc1ccccc1Sc1ccccc1	8	1	-2	16	-9	-1	·	·
CCCCCCn1c2c(c(=N)c3c1CCC3)CCC2	1	-2	-2	·	27*	1	7	24
NNC(=O)c1ccc(COc2ccc3c(c2)CCC3)cc1	7	0	-3	19	-1	-3	·	·
Cc1cccc2cc(C#N)c(NCCNC(=O)NC3CCCCC3)nc12	-10	1	0	72*	25*	-2	-11	-3
CC(=O)c1sc2nc(-c3cccs3)cc(C(F)(F)F)c2c1N	-2	-1	-5	-13	30*	8	13	25
COc1ccc(NC(=O)c2cccc([N+](=O)[O-])c2)cc1	0	0	2	-7	-7	3	·	·
N#Cc1sc2nc(-c3cccs3)cc(-c3ccc(F)cc3)c2c1N	12	1	4	40	26*	26*	39*	63*
CN(C)c1nc(C=C(C#N)C#N)c(Cl)n1-c1ccc(F)cc1	2	·	·	96*	35*	7	27*	9
O=C(NCc1cc(Cl)cc(Cl)c1)c1ccc2nc(COCCO)[nH]c2c1	-4	·	·	·	·	·	·	·
Cn1c(-c2ccc(C=O)s2)nc2c3ccccc3c3ccccc3c21	8	1	5	4	47*	1	40*	61*
Cc1n[nH]c(C)c1NC(=O)c1cc([N+](=O)[O-])ccc1Cl	2	-2	2	16	27*	-8	-6	5
CCOC(=O)c1c(NC(=O)c2cc(C(C)C)on2)sc(C(C)=O)c1C	2	1	4	93*	6	-9	·	·
CCOc1ccc(NC(=O)/C(C#N)=C/c2ccc(N3CCCC3)c(C)c2)cc1	1	·	·	101*	27*	11	28*	65*
Cc1c(C(=O)/C=C/N(C)C)nnn1-c1ccc(Cl)cc1C#N	-4	1	2	6	·	4	·	·
CC(=O)c1cccc(NC(=O)c2cc(-c3ccncc3)nc3ccccc23)c1	-1	1	-1	·	·	11	·	·
CN(C)CCCNc1oc(-c2ccc(Cl)cc2)nc1C#N	-5	2	7	13	0	5	·	·
CC1(C)CC(=O)C2=C(C1)NC(Nc1nc3ccccc3o1)=NC2c1ccccn1 (configuration not stated)	-12	-1	6	-15	-7	1	·	·
CC(=O)NS(=O)(=O)c1ccc(NC(=S)NC(=O)COc2ccccc2C)cc1	-12	-1	-5	27	34*	-1	-13	7
SMILES	NOD2 RIPK2 PPI	CHOP UPR activ	XBP1 UPR activ	CHOP inhibitor	TLR4-MyD88 BLA	TLR9-MyD88 inh	TLR4 MyD88 cnf	BLA inh HeLa
COc1ccc(NC(=O)CSc2ccc3c4c(cccc24)C(=O)c2ccccc2-3)cc1	7	2	6	2	33*	-14	24	14
CCCCOC(=O)Cn1c(=O)n(CC(=O)OCCCC)c2ccccc21	0	-2	-4	2	-5	1	·	·
CCN(CC)c1ccc(/C=C(\C#N)c2nc(-c3cccs3)c(NC(C)=O)s2)cc1	·	·	·	-10	28*	·	28*	51*
Fc1ccc(CSc2nc3ncc(Br)cc3[nH]2)cc1	0	-1	0	74*	-1	-1	·	·
CCOc1ccccc1NC(=O)/C(C#N)=C/c1c(C)nn(-c2ccc(F)cc2)c1Cl	-4	-1	3	50	-1	7	·	·
Cc1ccc(C)c(NS(=O)(=O)c2ccc(OCC(=O)NCc3ccco3)cc2)c1	3	2	-2	1	26*	3	3	1
Nc1ccc2nc(-c3ccccc3)sc2c1	2	-5	-4	63	-8	2	·	·
CCCCCCn1c(=O)[nH]c2nc3cc(N)ccc3nc2c1=O	·	·	·	9	25*	·	30*	45*
CCOC(=O)CNC(=O)Cc1ccc(Cl)cc1	1	3	0	16	·	6	·	·
COc1ccc(CNC(=O)Nc2nc(C(N)CCc3ccccc3)cs2)cc1 (configuration not stated)	0	·	·	·	·	·	·	·
Cc1cc(/C=C2\Sc3ccccc3N2C)cc(C)[n+]1CC1CCCO1 (configuration not stated)	0	7	2	62	36*	·	23	41*
Cc1noc(C)c1COC(=O)c1cnc(Cl)c(Cl)c1	-9	1	-3	-24	26*	-2	19	5
O=C1[C@H](Cc2ccccc2)NCC=CC[C@@H](c2ccc(Cl)cc2)N1Cc1ccccc1	-2	·	·	·	·	-6	·	·
Cc1ccc(S(=O)(=O)NC(C(=O)Oc2ccc3c(C(F)(F)F)cc(=O)oc3c2)c2ccccc2)cc1 (configuration not stated)	0	1	0	64	38*	3	31*	62*
CN1CCN(CCCNC(=O)c2ccc(/C=C3\Oc4ccccc4N(Cc4ccccc4F)C3=O)cc2)CC1	14	4	3	·	·	2	·	·
NNC(=O)Cn1c(-c2nonc2N)nc2ccccc21	0	0	4	2	-14	7	·	·
